Measurements reported in ChEMBL document CHEMBL1134593, “Acyclic and cyclopropyl analogues of adenosine bisphosphate antagonists of the P2Y1 receptor: structure-activity relationships and receptor docking” (J Med Chem, 2001).

Legend:
[1] = molecular target: P2Y purinoceptor 1 (Meleagris gallopavo) (UniProt P49652); test: In vitro antagonist activity against turkey P2Y1 receptor, expressed as percent of maximal inhibition at 100 uM; assay type: functional; design: scale not given: the % may be the effect or the level left
Chain of P2Y purinoceptor 1 (Meleagris gallopavo) (P49652 whole entry): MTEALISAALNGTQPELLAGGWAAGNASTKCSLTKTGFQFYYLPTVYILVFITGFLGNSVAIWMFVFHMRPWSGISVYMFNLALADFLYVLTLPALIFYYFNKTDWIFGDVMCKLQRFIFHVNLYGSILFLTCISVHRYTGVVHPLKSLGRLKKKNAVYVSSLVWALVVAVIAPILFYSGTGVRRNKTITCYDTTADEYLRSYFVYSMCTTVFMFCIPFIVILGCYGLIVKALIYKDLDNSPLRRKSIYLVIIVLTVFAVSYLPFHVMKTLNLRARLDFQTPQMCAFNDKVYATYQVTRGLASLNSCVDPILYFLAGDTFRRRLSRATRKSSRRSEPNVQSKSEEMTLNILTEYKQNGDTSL

P2Y purinoceptor 1 = P2Y purinoceptor 1 (Meleagris gallopavo, UniProt P49652); test: Inhibitory concentration against P2Y1 receptor in turkey erythrocyte membranes; assay type: cell membranes
Chain of P2Y purinoceptor 1 (P49652 whole entry): as above
In short: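 Turkey erythrocytes labeled 18–24 h at 37 °C with 2-[3H]myo-inositol in inositol-free DMEM, then lysed hypotonically (5 mM sodium phosphate pH 7.4, 5 mM MgCl2, 1 mM EGTA) to give ghosts. Phospholipase C assayed in Hepes pH 7.0 buffer with 1 μM GTPγS, antagonist and 30 nM 2-MeSADP, 5 min at 30 °C. Total [3H]inositol phosphates quantified by anion exchange.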

Compound	Activity [1]	IC50 (P2Y purinoceptor 1)
CNc1nc(Cl)nc2c1ncn2C1CC1(COP(=O)(O)O)COP(=O)(O)O (stereo unspecified)	100%	2360 nM
CNc1nc(Cl)nc2c1ncn2C[C@H]1[C@H](COP(=O)(O)O)[C@@H]1COP(=O)(O)O	100%	1740 nM
CNc1nc(Cl)nc2c1ncn2CC(CCOP(=O)(O)O)CCOP(=O)(O)O	100%	2040 nM
CNc1nc(Cl)nc2c1ncn2CC=C(COP(=O)(O)O)COP(=O)(O)O	100%	2100 nM
CNc1nc(Cl)nc2c1ncn2CC1[C@H](COP(=O)(O)O)[C@H]1COP(=O)(O)O (stereo partly specified)	100%	2700 nM
CNc1nc(Cl)nc2c1ncn2C(COP(=O)(O)O)COP(=O)(O)O	100%	4560 nM
CNc1nc(Cl)nc2c1ncn2CC(COP(=O)(O)O)COP(=O)(OC)OC (stereo unspecified)	78%	31000 nM
CNc1nc(Cl)nc2c1ncn2CC1CC1(COP(=O)(O)O)COP(=O)(O)O (stereo unspecified)	100%	1900 nM
CNc1nc(Cl)nc2c1ncn2CC(CO)COP(=O)(O)O (stereo unspecified)	68%	22600 nM
CNc1nc(Cl)nc2c1ncn2C[C@@H]1[C@H](COP(=O)(O)O)[C@@H]1COP(=O)(O)O	100%	2170 nM
CNc1nc(Cl)nc2c1ncn2CC(COC(C)=O)COP(=O)(O)O (stereo unspecified)	65%	37600 nM
CNc1nc(Cl)nc2c1ncn2C[C@H](COP(=O)(O)O)OP(=O)(O)O	100%	7860 nM

Compounds with a lower IC50 (P2Y purinoceptor 1), results first:

Activity [1]	IC50 (P2Y purinoceptor 1)	Compound
100%	1600 nM	CNc1ncnc2c1ncn2CCC(COP(=O)(O)O)COP(=O)(O)O
100%	1470 nM	CNc1nc(Cl)nc2c1ncn2C[C@@H](COP(=O)(O)O)OP(=O)(O)O
100%	1090 nM	CNc1ncnc2c1ncn2CC(COP(=O)(O)O)COP(=O)(O)O
99%	840 nM	CNc1nc(Cl)nc2c1ncn2CCC(COP(=O)(O)O)COP(=O)(O)O
100%	480 nM	CNc1nc(Cl)nc2c1ncn2CC(COP(=O)(O)O)COP(=O)(O)O
100%	230 nM	CNc1nc(Cl)nc2c1ncn2CC(COP(=O)(O)O)COP(=O)(O)OP(=O)(O)O (stereo unspecified)
